Laboratory results published in ChEMBL document CHEMBL2321760, “Design, synthesis, and biological evaluation of a series of benzo[de][1,7]naphthyridin-7(8H)-ones bearing a functionalized longer chain appendage as novel PARP1 inhibitors” (J Med Chem, 2013).
pIC50: −log10 of the molar value. Active and inactive are the calls of the source. No cut-off for these calls is given here.

Tests used:
[1] = Cytotoxicity against Chinese hamster V79 cells expressing wild type BRCA2 assessed as growth inhibition; type: cell-based, Cricetulus griseus
Method in brief: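 V79 (wild-type Chinese hamster lung fibroblasts) grown in RPMI-1640 with 10% FBS, 37 °C, 5% CO2. Six concentrations per test. CC50 is the concentration reducing proliferation and growth by 50%, calculated by Logit method from at least three independent tests.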

[2] = biological target: Poly [ADP-ribose] polymerase 1 (Homo sapiens, UniProt P09874); test: Inhibition of human recombinant PARP1 after 1 hr by ELISA
Poly [ADP-ribose] polymerase 1, sequence (P09874 whole entry): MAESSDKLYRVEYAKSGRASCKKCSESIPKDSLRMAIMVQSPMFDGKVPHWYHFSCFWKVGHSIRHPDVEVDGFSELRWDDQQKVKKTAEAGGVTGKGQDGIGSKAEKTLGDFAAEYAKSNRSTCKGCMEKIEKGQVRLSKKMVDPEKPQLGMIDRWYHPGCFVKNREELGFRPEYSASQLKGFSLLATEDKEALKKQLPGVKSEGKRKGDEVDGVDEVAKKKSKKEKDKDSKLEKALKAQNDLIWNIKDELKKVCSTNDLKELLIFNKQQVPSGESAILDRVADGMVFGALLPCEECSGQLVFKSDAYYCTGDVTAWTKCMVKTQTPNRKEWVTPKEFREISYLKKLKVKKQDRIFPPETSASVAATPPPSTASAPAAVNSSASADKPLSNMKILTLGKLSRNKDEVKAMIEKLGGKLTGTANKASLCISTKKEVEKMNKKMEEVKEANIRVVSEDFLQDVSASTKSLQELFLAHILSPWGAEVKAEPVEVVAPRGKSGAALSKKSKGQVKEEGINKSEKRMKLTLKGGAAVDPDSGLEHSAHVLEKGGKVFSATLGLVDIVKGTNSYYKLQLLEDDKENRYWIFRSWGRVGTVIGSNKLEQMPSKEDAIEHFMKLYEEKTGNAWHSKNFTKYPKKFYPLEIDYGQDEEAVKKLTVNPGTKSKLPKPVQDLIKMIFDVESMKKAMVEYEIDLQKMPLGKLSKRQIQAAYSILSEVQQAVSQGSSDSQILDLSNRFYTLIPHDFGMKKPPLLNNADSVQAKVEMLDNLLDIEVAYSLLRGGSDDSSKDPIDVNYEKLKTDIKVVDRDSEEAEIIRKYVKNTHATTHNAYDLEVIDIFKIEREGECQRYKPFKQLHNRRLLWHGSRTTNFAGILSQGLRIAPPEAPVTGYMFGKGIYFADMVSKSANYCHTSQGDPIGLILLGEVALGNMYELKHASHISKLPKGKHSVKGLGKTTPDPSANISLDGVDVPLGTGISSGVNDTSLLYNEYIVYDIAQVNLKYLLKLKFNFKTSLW

[3] = Cytotoxicity against Chinese hamster BRCA2-deficient VC8 cells assessed as growth inhibition; type: cell-based; details: Cricetulus griseus, V-C8
Method in brief: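 V-C8 (BRCA2-deficient Chinese hamster lung fibroblasts) grown in F12 with 10% FBS, 37 °C, 5% CO2. Six concentrations per test. CC50 is the concentration reducing proliferation and growth by 50%, calculated by Logit method from at least three independent tests.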

[4] = Cmax in rat at 20 mg/kg, po; type: ADME, organism-based; set-up: dose 20 mg/kg, route oral; details: in vivo
Method in brief: (§1)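 Rat oral PK, 20 mg/kg po. Vehicle DMSO, Tween 80, normal saline. Cmax, Tmax, AUC0-∞ and oral bioavailability F taken from plasma concentration-time curves. Values are the average of three runs.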

[5] = Cytotoxicity against human BRCA1-deficient MDA-MB-436 cells assessed as growth inhibition; type: cell-based
Method in brief: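 Proliferation assay in BRCA1-mutant human breast cancer MDA-MB-436 cells. Six concentrations per test. CC50 calculated by Logit method from at least three independent tests.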

[6] = (§2) Clearance in rat at 10 mg/kg, iv; type: ADME, organism-based; set-up: dose 10 mg/kg, route intravenous; details: in vivo
Method in brief: (§3)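 Rat intravenous PK, 10 mg/kg iv. Vehicle DMSO, Tween 80, normal saline. Clearance, Vss and half-life derived from plasma concentration-time data. Values are the average of three runs.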

[7] = Ratio of AZD2281 CC50 to compound CC50 for human BRCA1-deficient MDA-MB-436 cells; type: ADME
[8] = Volume of distribution at steady state in rat at 10 mg/kg, iv; type: ADME, organism-based; set-up: dose 10 mg/kg, route intravenous; details: in vivo, read-out: Vdss; method in brief: as §3
PARP 1, 2 and 3 = PARP 1, 2 and 3 (Homo sapiens, UniProt P09874+Q9Y6F1+Q9UGN5); test: Inhibition of PARP1/PARP2 in human SKOV3 cells assessed as reduction in H2O2-induced PARylation incubated for 4 hrs prior to H2O2 treatment; type: cell-based; details: sk-ov-3
[9] = Tmax in rat at 20 mg/kg, po; type: ADME, organism-based; set-up: dose 20 mg/kg, route oral; details: in vivo; method in brief: as §1
[10] = Half life in rat at 10 mg/kg, iv; type: ADME, organism-based; set-up: dose 10 mg/kg, route intravenous; details: in vivo; method in brief: as §3
[11] = (§4) Oral bioavailability in rat at 20 mg/kg; type: ADME, organism-based; details: in vivo; method in brief: as §1
[12] = Ratio of CC50 for Chinese hamster BRCA2-deficient VC8 cells to IC50 for human recombinant PARP1
hERG (KCNH2) = hERG (KCNH2) (Homo sapiens, UniProt Q12809); test: Inhibition of human ERG at 5 uM relative to control
hERG (KCNH2), sequence (Q12809 whole entry): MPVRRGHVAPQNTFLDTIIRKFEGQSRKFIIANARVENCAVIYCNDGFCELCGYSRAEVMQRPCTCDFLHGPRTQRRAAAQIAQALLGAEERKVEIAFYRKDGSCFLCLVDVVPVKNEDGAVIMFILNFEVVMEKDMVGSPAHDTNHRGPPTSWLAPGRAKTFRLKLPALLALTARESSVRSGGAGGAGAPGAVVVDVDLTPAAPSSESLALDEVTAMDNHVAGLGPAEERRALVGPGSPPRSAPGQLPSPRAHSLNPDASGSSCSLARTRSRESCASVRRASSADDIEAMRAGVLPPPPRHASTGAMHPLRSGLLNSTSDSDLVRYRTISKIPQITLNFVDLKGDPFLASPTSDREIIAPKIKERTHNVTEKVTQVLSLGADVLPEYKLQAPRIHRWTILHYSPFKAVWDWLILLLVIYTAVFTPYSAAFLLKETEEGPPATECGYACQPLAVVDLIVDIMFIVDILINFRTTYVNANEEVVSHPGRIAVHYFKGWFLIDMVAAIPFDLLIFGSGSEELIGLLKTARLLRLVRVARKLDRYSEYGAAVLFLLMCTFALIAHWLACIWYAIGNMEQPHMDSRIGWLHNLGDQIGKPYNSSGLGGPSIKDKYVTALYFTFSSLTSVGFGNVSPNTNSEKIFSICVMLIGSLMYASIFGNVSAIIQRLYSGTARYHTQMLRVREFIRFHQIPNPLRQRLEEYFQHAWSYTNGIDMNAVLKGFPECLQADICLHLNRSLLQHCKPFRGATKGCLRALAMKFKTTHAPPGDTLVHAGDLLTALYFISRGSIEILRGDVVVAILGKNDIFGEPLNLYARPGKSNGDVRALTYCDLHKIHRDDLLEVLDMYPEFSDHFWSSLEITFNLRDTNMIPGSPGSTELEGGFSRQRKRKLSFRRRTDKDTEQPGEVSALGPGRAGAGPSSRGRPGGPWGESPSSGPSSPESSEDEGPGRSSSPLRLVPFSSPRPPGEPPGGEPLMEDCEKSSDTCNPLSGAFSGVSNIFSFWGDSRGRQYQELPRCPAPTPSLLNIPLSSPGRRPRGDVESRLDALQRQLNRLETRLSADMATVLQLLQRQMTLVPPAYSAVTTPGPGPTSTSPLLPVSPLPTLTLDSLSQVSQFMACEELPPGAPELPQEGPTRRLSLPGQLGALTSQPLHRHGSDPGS

SK-OV-3 [13] = test: Potentiation of temozolomide-induced cytotoxicity in human SKOV3 cells assessed as reduction in temozolomide IC50 at 0.5 uM after 7 days by sulforhodamine B assay; type: functional
Method in brief: (§5)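 SKOV3 cells in DMEM with 10% FBS were given gradient concentrations of temozolomide, alone or with compound at 0.5 or 1.0 µM, for 7 days. Cytotoxicity read by sulforhodamine B. Temozolomide IC50 reported as mean ± SD, n=3.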

SK-OV-3 [14] = test: Potentiation of temozolomide-induced cytotoxicity in human SKOV3 cells assessed as reduction in temozolomide IC50 at 1 uM after 7 days by sulforhodamine B assay; type: functional; method in brief: as §5
[15] = biological target: Poly [ADP-ribose] polymerase 1 (Cricetulus griseus) (UniProt Q9R152); test: Inhibition of PARP1 in Chinese hamster BRCA2-deficient VC8 cells assessed as impairment of cell cycle progression at 0.5 uM after 24 hrs by propidium iodide staining-based FACS flow cytometric analysis
Poly [ADP-ribose] polymerase 1 (Cricetulus griseus), sequence (Q9R152 whole entry): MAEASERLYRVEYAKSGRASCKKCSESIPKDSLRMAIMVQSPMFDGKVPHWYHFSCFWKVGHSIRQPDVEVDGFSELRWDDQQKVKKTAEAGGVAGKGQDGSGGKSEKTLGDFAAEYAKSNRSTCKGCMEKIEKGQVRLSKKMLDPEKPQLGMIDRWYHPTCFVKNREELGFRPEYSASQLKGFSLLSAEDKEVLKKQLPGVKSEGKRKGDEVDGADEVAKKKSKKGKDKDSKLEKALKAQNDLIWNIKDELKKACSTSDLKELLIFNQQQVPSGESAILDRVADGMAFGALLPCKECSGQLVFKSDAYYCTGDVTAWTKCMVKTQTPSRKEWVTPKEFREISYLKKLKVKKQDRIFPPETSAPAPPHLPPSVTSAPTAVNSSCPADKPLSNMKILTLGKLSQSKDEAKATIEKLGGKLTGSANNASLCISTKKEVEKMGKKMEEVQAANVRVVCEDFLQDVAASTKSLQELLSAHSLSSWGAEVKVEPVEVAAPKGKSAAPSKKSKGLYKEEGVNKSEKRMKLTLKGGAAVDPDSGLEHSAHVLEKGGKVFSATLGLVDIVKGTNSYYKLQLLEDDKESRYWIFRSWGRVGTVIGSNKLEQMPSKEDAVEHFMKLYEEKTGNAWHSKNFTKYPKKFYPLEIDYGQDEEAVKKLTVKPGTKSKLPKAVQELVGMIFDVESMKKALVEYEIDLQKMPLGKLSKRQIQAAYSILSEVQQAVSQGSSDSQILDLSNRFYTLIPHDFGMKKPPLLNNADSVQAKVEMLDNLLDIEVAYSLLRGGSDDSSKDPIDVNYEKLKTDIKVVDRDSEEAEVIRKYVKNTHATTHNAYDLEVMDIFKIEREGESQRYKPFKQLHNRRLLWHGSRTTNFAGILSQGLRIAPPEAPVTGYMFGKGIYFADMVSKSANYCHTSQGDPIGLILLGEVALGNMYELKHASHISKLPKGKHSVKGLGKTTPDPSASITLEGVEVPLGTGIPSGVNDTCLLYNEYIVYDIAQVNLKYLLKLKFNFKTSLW
Method in brief: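 BRCA2-deficient V-C8 cells treated with compound at 0.5 µM, 37 °C, 24 h. Cells then harvested, fixed and stained with 10 µg/mL propidium iodide. Cell-cycle distribution read by flow cytometry, at least 10,000 events per sample.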

[16] = (§6) AUC (0 to infinity) in rat at 20 mg/kg, po; type: ADME, organism-based, Plasma; set-up: time infinity, dose 20 mg/kg, route oral; details: plasma; method in brief: as §1
[17] = Ratio of AZD2281 CC50 to compound CC50 for Chinese hamster BRCA2-deficient VC8 cells; type: ADME, cell-based, Cricetulus griseus
Rattus norvegicus [18] = test: as §2; type: ADME, organism-based; set-up: dose 10 mg/kg, route intravenous; details: in vivo; method in brief: as §3
Rattus norvegicus [19] = test: as §4; type: ADME, organism-based; details: in vivo; method in brief: as §1
Rattus norvegicus [20] = test: as §6; type: ADME, organism-based, Plasma; set-up: time infinity, dose 20 mg/kg, route oral; details: in vivo; method in brief: as §1

SMILES	CC50 [1]	pIC50 [2]	CC50 [3]	other results
O=C1NCC2c3c(cccc31)CCN2C(=O)C1CCCN1C(=O)c1cc(Cc2n[nH]c(=O)c3ccccc23)ccc1F (stereo not drawn)	> 10 µM	7.35	> 1 µM	
Cc1c(Cc2ccc(F)c(C(=O)N3CCc4cccc5c4C3CNC5=O)c2)n[nH]c(=O)c1C (stereo not drawn)	> 10 µM	7.44	> 1 µM	
O=C(CN1CCc2cccc3c2C1CNC3=O)N[C@@H](Cc1ccccc1)C(=O)N1CC=C(c2ccc(F)cc2)CC1 (stereo partly drawn)		6.31		
O=C(NC1CNC(=O)c2ccccc21)c1cccc(Cc2n[nH]c(=O)c3ccccc23)c1 (stereo not drawn)	> 10 µM	6.84	> 10 µM	
O=C1NCC2c3c(cccc31)CCN2CC(=O)N1CCn2c(nnc2C(F)(F)F)C1 (stereo not drawn)		< 5.00		
O=C1NCC2c3c(cccc31)CCN2C(=O)c1cc(Cc2n[nH]c(=O)c3ccccc23)ccc1F (stereo not drawn)	> 10 µM	9.51	0.096 µM	Cmax [4]: 0.722 µg/mL; CC50 [5]: 0.0233 µM; clearance [6]: 2.28 L/h/kg; Ratio [7]: 2; Vd [8]: 4.27 L/kg; IC50 (PARP 1, 2 and 3): 0.0661 µM; Tmax [9]: 25.2 min; half-life [10]: 104 min; bioavailability [11]: 21%; Ratio CC50/IC50 [12]: 300; inhibition at 5 µM (hERG (KCNH2)): 17%; fold change (FC) (SK-OV-3 [13]): 9.3; fold change (FC) (SK-OV-3 [14]): 10.6; inhibition [15]: Active; AUC(0-inf) [16]: 1.82 µg·h/mL
O=C1NCC2c3c(cccc31)CCN2C(=O)C1CCN(C(=O)c2cc(Cc3n[nH]c(=O)c4ccccc34)ccc2F)CC1 (stereo not drawn)	> 10 µM	8.72	> 1 µM	CC50 [5]: 0.344 µM
O=C1NCC2c3c(cccc31)CCN2CC(=O)N1CC2CCCNC2C1 (stereo not drawn)		5.03		
COc1ccc(N2CCN(C(=O)CNC(=O)CCN3CCc4cccc5c4C3CNC5=O)CC2)cc1 (stereo not drawn)		5.06		
O=C(CCN1CCc2cccc3c2C1CNC3=O)NCC(=O)N1CC=C(c2ccc(F)cc2)CC1 (stereo not drawn)		5.96		
O=C(c1cc(Cc2n[nH]c(=O)c3ccccc23)ccc1F)N1CCc2cccc3c2C1CNC3 (stereo not drawn)	> 10 µM	6.81	> 10 µM	
O=C1NCC2c3c(cccc31)CCN2CC(=O)N1C[C@H]2CNC[C@H]2C1 (stereo partly drawn)		5.06		
COc1ccc(N2CCN(C(=O)CNC(=O)CCCN3CCc4cccc5c4C3CNC5=O)CC2)cc1 (stereo not drawn)		5.05		
O=C(CN1CCc2cccc3c2C1CNC3=O)N[C@H](Cc1ccccc1)C(=O)N1CC=C(c2ccc(F)cc2)CC1 (stereo partly drawn)		< 5.00		
O=C(CCN1CCc2cccc3c2C1CNC3=O)NCC(=O)N1CCN(c2ncccn2)CC1 (stereo not drawn)		5.07		
O=C1CC2c3c(cccc3N1)CCN2C(=O)c1cc(Cc2n[nH]c(=O)c3ccccc23)ccc1F (stereo not drawn)	> 10 µM	6.41	> 10 µM	
O=C(NCC(=O)N1CCc2cccc3c2C1CNC3=O)c1cc(Cc2n[nH]c(=O)c3ccccc23)ccc1F (stereo not drawn)	> 10 µM	7.48	> 1 µM	
O=C(N[C@@H]1C[C@H](O)c2ccccc21)c1cc(Cc2n[nH]c(=O)c3ccccc23)ccc1F (relative stereo)	1.49 µM	8.32	0.418 µM	CC50 [5]: 4.52 µM

SMILES	CC50 [1]	pIC50 [2]	CC50 [3]	other results
O=C(NC1CNC(=O)c2ccccc21)c1cc(Cc2n[nH]c(=O)c3ccccc23)ccc1F (stereo not drawn)	> 10 µM	7.06	> 10 µM	
O=C1NCC2c3c(cccc31)CCN2C(=O)c1cc(Cc2n[nH]c(=O)c3c2CCCC3)ccc1F (stereo not drawn)	> 10 µM	8.74	0.114 µM	Ratio [17]: 2
O=C1CC2c3c(cccc31)CCN2C(=O)c1cc(Cc2n[nH]c(=O)c3ccccc23)ccc1F (stereo not drawn)	> 10 µM	8.46	0.00453 µM	Cmax [4]: 0.116 µg/mL; CC50 [5]: < 0.00026 µM; CL (Rattus norvegicus [18]): 7.67 L/h/kg; Ratio [7]: 160; Vd [8]: 4.56 L/kg; IC50 (PARP 1, 2 and 3): 0.00049 µM; Tmax [9]: 26.4 min; Ratio [17]: 40; half-life [10]: 66.6 min; F (Rattus norvegicus [19]): 10%; inhibition at 5 µM (hERG (KCNH2)): 34%; fold change (FC) (SK-OV-3 [13]): 19.5; fold change (FC) (SK-OV-3 [14]): 22.2; inhibition [15]: Active; AUC (Rattus norvegicus [20]): 0.98 µg·h/mL
O=C(N[C@@H]1C[C@@H](O)c2ccccc21)c1cc(Cc2n[nH]c(=O)c3ccccc23)ccc1F (relative stereo)	4.26 µM	9.24	2.27 µM	CC50 [5]: 0.775 µM
C[C@H](NC(=O)CN1CCc2cccc3c2C1CNC3=O)C(=O)N1CC=C(c2ccc(F)cc2)CC1 (stereo partly drawn)		7.72		
NC1CC2c3c(cccc31)CCN2C(=O)c1cc(Cc2n[nH]c(=O)c3ccccc23)ccc1F (stereo not drawn)	> 10 µM	7.12	> 10 µM	
CN(C(=O)c1cc(Cc2n[nH]c(=O)c3ccccc23)ccc1F)C1CC(=O)c2ccccc21 (stereo not drawn)	> 10 µM	7.95	4.68 µM	
COc1ccc(N2CCN(C(=O)CNC(=O)CN3CCc4cccc5c4C3CNC5=O)CC2)cc1 (stereo not drawn)		6.52		
O=C(NC1CC(=O)c2ccccc21)c1cc(Cc2n[nH]c(=O)c3ccccc23)ccc1F (stereo not drawn)	> 10 µM	7.08	> 10 µM	
O=C(c1cc(Cc2n[nH]c(=O)c3ccccc23)ccc1F)N1CCc2cccc3c2C1CC3O (stereo not drawn)	> 10 µM	7.06	> 10 µM	
C[C@@H](NC(=O)CN1CCc2cccc3c2C1CNC3=O)C(=O)N1CC=C(c2ccc(F)cc2)CC1 (stereo partly drawn)		6.68		
O=C(c1cc(Cc2n[nH]c(=O)c3ccccc23)ccc1F)N1CCN(C(=O)C2CC2)CC1 [OLAPARIB]	> 10 µM		0.201 µM	CC50 [5]: 0.0432 µM; fold change (FC) (SK-OV-3 [13]): 9.6; fold change (FC) (SK-OV-3 [14]): 10.4
O=C(c1cc(Cc2n[nH]c(=O)c3ccccc23)ccc1F)N1CCc2cccc3c2C1CC3F (stereo not drawn)	> 10 µM	9.25	> 10 µM	CC50 [5]: 4.3 µM
O=C1NCC2c3c(cccc31)CCN2CC(=O)N1CCC2CNCC21 (stereo not drawn)		5.03		
Cc1cc(Cc2ccc(F)c(C(=O)N3CCc4cccc5c4C3CNC5=O)c2)n[nH]c1=O (stereo not drawn)		6.68		
O=C(c1cc(Cc2n[nH]c(=O)c3ccccc23)ccc1F)N1Cc2cccc3c2C(C1)NCC3 (stereo not drawn)	> 10 µM	8.86	0.63 µM	CC50 [5]: 0.556 µM
O=C(CCN1CCc2cccc3c2C1CNC3=O)NCC(=O)N1CCN(c2ccccc2F)CC1 (stereo not drawn)		5.05		
